Data as given in ChEMBL document CHEMBL1158122, “Anti-inflammatory, anti-tumor-promoting, and cytotoxic activities of constituents of marigold (Calendula officinalis) flowers” (J Nat Prod, 2006).

Key:
UACC-62 = assay: Cytotoxicity against human UACC-62 cells after 48 hrs by SRB assay; type: functional; details: UACC-62, 48 h
In short: (§1)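 Tested in the NCI panel of 60 human tumour cell lines covering lung, colon, melanoma, renal, ovarian, breast and leukaemia. At least five concentrations were run in 10-fold dilutions starting from 10^-4 M. Exposure was continuous for 48 h. Growth or viability was estimated by sulforhodamine B protein staining, and GI50 values were reported.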

EKVX = assay: Cytotoxicity against human EKVX cells after 48 hrs by SRB assay; type: functional
T47D = assay: Cytotoxicity against human T47D cells after 48 hrs by SRB assay; type: functional; in short: as §1
Malme-3M = assay: Cytotoxicity against human MALME-3M cells after 48 hrs by SRB assay; type: functional
K562 = assay: Cytotoxicity against human K-562 cells after 48 hrs by SRB assay; type: functional; details: K562, 48 h
SW-620 = assay: Cytotoxicity against human SW620 cells after 48 hrs by SRB assay; type: functional; details: SW-620, 48 h
HL-60 = assay: Cytotoxicity against human HL-60 cells after 48 hrs by SRB assay; type: functional; details: HL-60, 48 h
NCI-H23 = assay: Cytotoxicity against human NCI-H23 cells after 48 hrs by SRB assay; type: functional; details: NCI-H23, 48 h
[1] = Cytotoxicity against human Raji cells assessed as cell viability at 100 molar ratio; type: cell-based; details: read-out: Activity
In short: (§2)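 Raji cells were treated with 32 pmol TPA to induce EBV early antigen activation. The test agent was added at 10, 100, 500 or 1000 mol ratio relative to TPA, and Raji cell viability was measured alongside EA activation.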

NCI/ADR-RES = assay: Cytotoxicity against human NCI/ADR-RES cells after 48 hrs by SRB assay; type: functional
SF-268 = assay: Cytotoxicity against human SF-268 cells after 48 hrs by SRB assay; type: functional; details: SF-268, 48 h
[2] = Cytotoxicity against human Hs 578T cells after 48 hrs by SRB assay; type: functional
CCRF-CEM = assay: Cytotoxicity against human CCRF-CEM cells after 48 hrs by SRB assay; type: functional
IGROV-1 = assay: Cytotoxicity against human IGROV1 cells after 48 hrs by SRB assay; type: functional; details: IGROV-1, 48 h
HCC 2998 = assay: Cytotoxicity against human HCC2998 cells after 48 hrs by SRB assay; type: functional; details: HCC 2998, 48 h
Raji [3] = assay: Inhibition of TPA-induced EBV-early antigen activation in human Raji cells at 1000 molar ratio relative to TPA; type: cell-based; set-up: scale not given: the % may be the effect or the level left; details: human gammaherpesvirus 4
NCI-H226 = assay: Cytotoxicity against human NCI-H226 cells after 48 hrs by SRB assay; type: functional; details: NCI-H226, 48 h
ACHN = assay: Cytotoxicity against human ACHN cells after 48 hrs by SRB assay; type: functional
[4] = Cytotoxicity against human SK MEL28 cells after 48 hrs by SRB assay; type: functional; details: SK-MEL-28, 48 h
Raji [5] = assay: Inhibition of TPA-induced EBV-early antigen activation in human Raji cells at 10 molar ratio relative to TPA; type: cell-based; set-up: scale not given: the % may be the effect or the level left; details: human gammaherpesvirus 4
MCF7 = assay: Cytotoxicity against human MCF7 cells after 48 hrs by SRB assay; type: functional; details: MCF7, 48 h
A549 = assay: Cytotoxicity against human A549 cells after 48 hrs by SRB assay; type: functional; details: A549, 48 h
MDA-MB-435 = assay: Cytotoxicity against human MDA-MB-435 cells after 48 hrs by SRB assay; type: functional; details: MDA-MB-435, 48 h
PC-3 = assay: Cytotoxicity against human PC-3 cells after 48 hrs by SRB assay; type: functional; details: PC-3, 48 h
HT-29 = assay: Cytotoxicity against human HT-29 cells after 48 hrs by SRB assay; type: functional; details: HT-29, 48 h
SK-MEL-2 = assay: Cytotoxicity against human SK-MEL-2 cells after 48 hrs by SRB assay; type: functional; details: SK-MEL-2, 48 h
LOX IMVI = assay: Cytotoxicity against human LOX IMVI cells after 48 hrs by SRB assay; type: functional
HCT-15 = assay: Cytotoxicity against human HCT-15 cells after 48 hrs by SRB assay; type: functional; details: HCT-15, 48 h
NCI-H322M = assay: Cytotoxicity against human NCI-H322M cells after 48 hrs by SRB assay; type: functional
OVCAR-3 = assay: Cytotoxicity against human OVCAR-3 cells after 48 hrs by SRB assay; type: functional; details: OVCAR-3, 48 h
OVCAR-8 = assay: Cytotoxicity against human OVCAR8 cells after 48 hrs by SRB assay; type: functional; details: OVCAR-8, 48 h
COLO 205 = assay: Cytotoxicity against human COLO205 cells after 48 hrs by SRB assay; type: functional; details: COLO 205, 48 h
UO-31 = assay: Cytotoxicity against human UO-31 cells after 48 hrs by SRB assay; type: functional; details: UO-31, 48 h; in short: as §1
UACC-257 = assay: Cytotoxicity against human UACC-257 cells after 48 hrs by SRB assay; type: functional; details: UACC-257, 48 h; in short: as §1
NCI-H460 = assay: Cytotoxicity against human NCI-H460 cells after 48 hrs by SRB assay; type: functional; details: NCI-H460, 48 h
U-251 = assay: Cytotoxicity against human U251 cells after 48 hrs by SRB assay; type: functional; details: U-251, 48 h; in short: as §1
SK-MEL-5 = assay: Cytotoxicity against human SK-MEL-5 cells after 48 hrs by SRB assay; type: functional; details: SK-MEL-5, 48 h
RXF 393 = assay: Cytotoxicity against human […] cells after 48 hrs by SRB assay; type: functional; details: RXF 393, 48 h
CAKI-1 = assay: Cytotoxicity against human Caki-1 cells after 48 hrs by SRB assay; type: functional; details: CAKI-1, 48 h
[6] = Cytotoxicity against human Raji cells assessed as cell viability at 1000 molar ratio; type: cell-based; details: read-out: Activity; in short: as §2
BT-549 = assay: Cytotoxicity against human BT-549 cells after 48 hrs by SRB assay; type: functional; details: BT-549, 48 h
[7] = Inhibition of TPA-induced EBV-early antigen activation in human Raji cells relative to TPA; type: cell-based, human gammaherpesvirus 4
SN12C = assay: Cytotoxicity against human SN12C cells after 48 hrs by SRB assay; type: functional
SNB-19 = assay: Cytotoxicity against human SNB-19 cells after 48 hrs by SRB assay; type: functional; details: SNB-19, 48 h
KM12 = assay: Cytotoxicity against human KM12 cells after 48 hrs by SRB assay; type: functional; details: KM12, 48 h
786-0 = assay: Cytotoxicity against human 786-0 cells after 48 hrs by SRB assay; type: functional; details: 786-0, 48 h
MOLT-4 = assay: Cytotoxicity against human MOLT-4 cells after 48 hrs by SRB assay; type: functional; details: MOLT-4, 48 h
OVCAR-5 = assay: Cytotoxicity against human OVCAR5 cells after 48 hrs by SRB assay; type: functional; details: OVCAR-5, 48 h
TK-10 = assay: Cytotoxicity against human TK-10 cells after 48 hrs by SRB assay; type: functional; details: TK-10, 48 h; in short: as §1
[8] = Cytotoxicity against human HCT 116 cells after 48 hrs by SRB assay; type: functional; details: HCT-116, 48 h
HOP-62 = assay: Cytotoxicity against human HOP-62 cells after 48 hrs by SRB assay; type: functional; details: HOP-62, 48 h
[9] = Cytotoxicity against human Raji cells assessed as cell viability at 500 molar ratio; type: cell-based; details: read-out: Activity; in short: as §2
Raji [10] = assay: Inhibition of TPA-induced EBV-early antigen activation in human Raji cells at 500 molar ratio relative to TPA; type: cell-based; set-up: scale not given: the % may be the effect or the level left; details: human gammaherpesvirus 4
MDA-MB-231 = assay: Cytotoxicity against human MDA-MB-231 cells after 48 hrs by SRB assay; type: functional; details: MDA-MB-231, 48 h
Raji [11] = assay: Inhibition of TPA-induced EBV-early antigen activation in human Raji cells at 100 molar ratio relative to TPA; type: cell-based; set-up: scale not given: the % may be the effect or the level left; details: human gammaherpesvirus 4
[12] = Cytotoxicity against human Raji cells assessed as cell viability at 10 molar ratio; type: cell-based; details: read-out: Activity; in short: as §2
NCI-H522 = assay: Cytotoxicity against human NCI-H522 cells after 48 hrs by SRB assay; type: functional; details: NCI-H522, 48 h

COC(=O)[C@H]1O[C@@H](O[C@H]2CC[C@]3(C)[C@H]4CC=C5[C@@H]6CC(C)(C)CC[C@]6(C(=O)O)CC[C@@]5(C)[C@]4(C)CC[C@H]3C2(C)C)[C@H](O)[C@@H](O[C@@H]2O[C@H](CO)[C@H](O)[C@H](O)[C@H]2O)[C@@H]1O
GI50 (UACC-62): 6.23 µM
GI50 (EKVX): 6.59 µM
GI50 (T47D): 8.16 µM
GI50 (Malme-3M): 6.22 µM
GI50 (K562): 8.17 µM
GI50 (SW-620): 7.28 µM
GI50 (HL-60): 6.92 µM
GI50 (NCI-H23): 6.46 µM
viability at 100 molar ratio [1]: > 80%
GI50 (NCI/ADR-RES): 7.24 µM
GI50 (SF-268): 7.56 µM
GI50 [2]: 8.77 µM
GI50 (CCRF-CEM): 5.79 µM
GI50 (IGROV-1): 20.1 µM
GI50 (HCC 2998): 7.14 µM
Activity (Raji [3]): 10%
GI50 (NCI-H226): 6.18 µM
GI50 (ACHN): 5.99 µM
GI50 [4]: 10.2 µM
Activity (Raji [5]): 100%
GI50 (MCF7): 9.93 µM
GI50 (A549): 7.22 µM
GI50 (MDA-MB-435): 13.3 µM
GI50 (PC-3): 6.43 µM
GI50 (HT-29): 12.4 µM
GI50 (SK-MEL-2): 11.9 µM
GI50 (LOX IMVI): 6.27 µM
GI50 (HCT-15): 6.57 µM
GI50 (NCI-H322M): 7.59 µM
GI50 (OVCAR-3): 13.9 µM
GI50 (OVCAR-8): 9.96 µM
GI50 (COLO 205): 8.64 µM
GI50 (UO-31): 33.3 µM
GI50 (UACC-257): 6.89 µM
GI50 (NCI-H460): 11.5 µM
GI50 (U-251): 6.08 µM
GI50 (SK-MEL-5): 6.14 µM
GI50 (RXF 393): 11.3 µM
GI50 (CAKI-1): 12.2 µM
viability at 1000 molar ratio [6]: 70%
GI50 (BT-549): 6.93 µM
IC50 [7]: 479 molar ratio
GI50 (SN12C): 6.34 µM
GI50 (SNB-19): 6.82 µM
GI50 (KM12): 8.83 µM
GI50 (786-0): 6.36 µM
GI50 (MOLT-4): 2.17 µM
GI50 (OVCAR-5): 7.31 µM
GI50 (TK-10): 7.22 µM
GI50 [8]: 6.39 µM
GI50 (HOP-62): 6.21 µM
viability at 500 molar ratio [9]: > 80%
Activity (Raji [10]): 47.2%
GI50 (MDA-MB-231): 7.28 µM
Activity (Raji [11]): 71.2%
viability at 10 molar ratio [12]: > 80%
GI50 (NCI-H522): 10.5 µM
